# Measurements as given in ChEMBL document CHEMBL1155469, “Peptide nucleic acids conjugated to short basic peptides show improved pharmacokinetics and antisense activity in adipose tissue” (J Med Chem, 2010).
# pIC50: −log10 of the molar value. Activity calls are given as the source filed them. The rule behind the calls is not given here.
# How the values were obtained:
# Mus musculus [1] = assay: Toxicity in Balb/C mouse assessed as change in serum AST levels at 25 mg/kg, ip administered thrice a week for 2 weeks measured 48 hrs after last dose; type: organism-based; set-up: dose 25 mg/kg, route intraperitoneal; details: in vivo
# How it was run: (§1)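 Male Balb/c mice, 6–8 wk, n=4/group, received compound i.p. in PBS (10 ul/g) 3x/wk for 2 wk. Body weight was monitored throughout. At 48 h after the last dose, mice were anesthetized with isoflurane and bled by cardiac puncture. Serum AST, ALT, BUN, bilirubin, glucose and triglycerides were compared with the saline group. ALT rise below 2x normal was counted as absent.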
# Mus musculus [2] = assay: Inhibition of PTEN expression in Balb/C mouse liver at 25 mg/kg, ip administered thrice a week for 2 weeks measured 48 hrs after last dose by Western blot analysis; type: functional, organism-based; set-up: dose 25 mg/kg
# How it was run: (§2)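 Male Balb/c mice, 6–8 wk, n=4/group, dosed i.p. in PBS 3x/wk for 2 wk and killed 48 h after the last dose. Tissue was homogenized in RIPA buffer with protease inhibitors, and protein was measured by Lowry assay. Lysates were run on 10% PAGE and blotted to PVDF. Blots were probed with rabbit anti-PTEN (1:1000) and HRP anti-rabbit (1:2500), with ECL detection.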
# Mus musculus [3] = assay: Toxicity in Balb/C mouse assessed as change in serum bilirubin levels at 25 mg/kg, ip administered thrice a week for 2 weeks measured 48 hrs after last dose; type: organism-based; set-up: dose 25 mg/kg, route intraperitoneal; details: in vivo; how it was run: as §1
# Mus musculus [4] = assay: Toxicity in Balb/C mouse assessed as change in serum ALT levels at 25 mg/kg, ip administered thrice a week for 2 weeks measured 48 hrs after last dose; type: organism-based; set-up: dose 25 mg/kg, route intraperitoneal; details: in vivo; how it was run: as §1
# Mus musculus [5] = assay: Inhibition of PTEN expression in Balb/C mouse white adipose tissue assessed as reduction of full length transcript at 25 mg/kg, ip administered thrice a week for 2 weeks measured 48 hrs after last dose […]; type: functional, organism-based; set-up: dose 25 mg/kg
# Mus musculus [6] = assay: Toxicity in Balb/C mouse assessed as change in serum triglyceride levels at 25 mg/kg, ip administered thrice a week for 2 weeks measured 48 hrs after last dose; type: organism-based; set-up: dose 25 mg/kg, route intraperitoneal; details: in vivo; how it was run: as §1
# BCL1 = assay: Inhibition of PTEN expression in mouse BCL1 cells after 62 hrs by Western blotting; type: functional, cell-based; details: BCL1, 62 h
# How it was run: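 BCL1 cells were grown in DMEM with 10% FBS at 37 °C, 5% CO2. Compound was delivered to 2×10^6 cells by electroporation (200 V, 1000 uF, 13 ohms), and cells were harvested 62 h later. Western blot of RIPA lysates used rabbit anti-PTEN and anti-CD40 (1:1000) with HRP secondary and ECL detection. PTEN was normalized to CD40. n=3, mean ± SD.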
# Mus musculus [7] = assay: Toxicity in Balb/C mouse assessed as change in body weight at 25 mg/kg, ip administered thrice a week for 2 weeks measured 48 hrs after last dose; type: organism-based; set-up: dose 25 mg/kg, route intraperitoneal; details: in vivo; how it was run: as §1
# Mus musculus [8] = assay: Toxicity in Balb/C mouse assessed as change in blood urea nitrogen levels at 25 mg/kg, ip administered thrice a week for 2 weeks measured 48 hrs after last dose; type: organism-based; set-up: dose 25 mg/kg, route intraperitoneal; details: in vivo; how it was run: as §1
# Mus musculus [9] = assay: Inhibition of PTEN expression in Balb/C mouse kidney at 25 mg/kg, ip administered thrice a week for 2 weeks measured 48 hrs after last dose by Western blot analysis; type: functional, organism-based; set-up: dose 25 mg/kg; how it was run: as §2
# Mus musculus [10] = assay: Inhibition of PTEN expression in Balb/C mouse white adipose tissue assessed as upregulation of isoform lacking exon at 25 mg/kg, ip administered thrice a week for 2 weeks measured 48 hrs after last dose […]; type: functional, organism-based; set-up: dose 25 mg/kg
# Mus musculus [11] = assay: Toxicity in Balb/C mouse assessed as change in serum glucose levels at 25 mg/kg, ip administered thrice a week for 2 weeks measured 48 hrs after last dose; type: organism-based; set-up: dose 25 mg/kg, route intraperitoneal; details: in vivo; how it was run: as §1
compound,measurement,setting,value
COCCO[C@@H]1[C@H](OP(=O)(S)OC[C@H]2O[C@@H](n3cc(C)c(=O)[nH]c3=O)C[C@@H]2OP(=O)(S)OC[C@H]2O[C@@H](n3cnc4c(=O)[nH]c(N)nc43)[C@H](OCCOC)[C@@H]2OP(=O)(S)OC[C@H]2O[C@@H](n3ccc(N)nc3=O)[C@H](OCCOC)[C@@H]2OP(=O)(S)OC[C@H]2O[C@@H](n3cc(C)c(=O)[nH]c3=O)C[C@@H]2OP(=O)(S)OC[C@H]2O[C@@H](n3cnc4c(N)ncnc43)[C@H](O)[C@@H]2OP(=O)(S)OC[C@H]2O[C@@H](n3cnc4c(=O)[nH]c(N)nc43)[C@H](O)[C@@H]2OP(=O)(S)OC[C@H]2O[C@@H](n3ccc(N)nc3=O)[C@H](O)[C@@H]2OP(=O)(S)OC[C@H]2O[C@@H](n3ccc(N)nc3=O)[C@H](O)[C@@H]2OP(=O)(S)OC[C@H]2O[C@@H](n3cc(C)c(=O)[nH]c3=O)C[C@@H]2OP(=O)(S)OC[C@H]2O[C@@H](n3ccc(N)nc3=O)[C@H](O)[C@@H]2OP(=O)(S)OC[C@H]2O[C@@H](n3cc(C)c(=O)[nH]c3=O)C[C@@H]2OP(=O)(S)OC[C@H]2O[C@@H](n3cnc4c(=O)[nH]c(N)nc43)[C@H](O)[C@@H]2OP(=O)(S)OC[C@H]2O[C@@H](n3cnc4c(=O)[nH]c(N)nc43)[C@H](O)[C@@H]2OP(=O)(S)OC[C@H]2O[C@@H](n3cnc4c(N)ncnc43)[C@H](O)[C@@H]2OP(=O)(S)OC[C@H]2O[C@@H](n3cc(C)c(=O)[nH]c3=O)C[C@@H]2OP(=O)(S)OC[C@H]2O[C@@H](n3cc(C)c(=O)[nH]c3=O)C[C@@H]2OP(=O)(S)OC[C@H]2O[C@@H](n3cc(C)c(=O)[nH]c3=O)C[C@@H]2OP(=O)(S)OC[C@H]2O[C@@H](n3cnc4c(=O)[nH]c(N)nc43)[C@H](OCCOC)[C@@H]2OP(=O)(S)OC[C@H]2O[C@@H](n3cnc4c(N)ncnc43)[C@H](OCCOC)[C@@H]2O)[C@@H](CO)O[C@H]1n1ccc(N)nc1=O (some centres not stated),Activity,Mus musculus [1],Non-toxic
same,Activity,Mus musculus [2],Active
same,Activity,Mus musculus [3],Non-toxic
same,Activity,Mus musculus [4],Non-toxic
same,Activity,Mus musculus [5],Active
same,Activity,Mus musculus [6],Non-toxic
same,pIC50,BCL1,5.49
same,Activity,Mus musculus [7],Non-toxic
same,Activity,Mus musculus [8],Non-toxic
same,inhibition,Mus musculus [9],inactive
same,Activity,Mus musculus [10],Active
same,Activity,Mus musculus [11],Non-toxic
